Molecules are shown by their SMILES. Calls of active or inactive are those of the source. The rule behind the calls is not given here.

For assay [1], the system named is K562. In words: Disruption of mitochondrial membrane potential in human K562 cells after 72 hrs by JC1 staining-based assay. It counts as functional, cell-based. In outline: (§1)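 Cells seeded and treated with 10, 20 and 50 µM compound. Cells pelleted at 600 × g, resuspended in JC-1 dye, and incubated at 37 °C in 5% CO2 for 15 min. Green monomers mark disrupted membrane potential; orange aggregates mark intact potential.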

Assay [2] in a line: Cytotoxicity against human UO31 cells assessed as cell growth at 10^-5 M after 48 hrs by SRB assay relative to control. The class given is functional. The following applies: UO-31, 48 h, read-out: Activity. In outline:
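Single-dose NCI 60-cell-line screen run under the US NCI protocol. Compounds tested at 10 µM. Read-out is growth percent for each cell line.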
Background: Sulforhodamine B stains cellular protein and so reports cell mass.

Assay [3] can be described thus: (§2) Cytotoxicity against human K562 cells assessed as decrease in cell proliferation after 48 hrs by MTT assay. Particulars: K562, 48 h. The class given is functional, cell-based. The method, boiled down: (§3)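 MTT viability assay in A549, K562 and PC-3 cells. Media carried 10% FBS, 1% L-glutamine and penicillin/streptomycin, at 37 °C in 5% CO2. Cells seeded and left overnight, then exposed to 5–100 µM compound for 48 h. MTT added to 0.5 mg/ml final for 4 h, medium removed, and SDS buffer added. Data given as mean ± SD, analysed by ANOVA/Tukey.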
Background: Formazan colour is commonly taken as a measure of viable cells.

Assay [4] has as its system K562. Described as §2. It counts as functional, cell-based. In outline:
as §3

Assay [5] can be described thus: Induction of apoptosis in human K562 cells assessed as upregulation of caspase-3 levels using DEVD-pNA substrate after 72 hrs by ELISA. The class given is functional, cell-based. The method, boiled down:
(§4)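 Supernatant protein measured by Bradford. 200 µg protein incubated with pNA substrate (DEVD-pNA for caspase-3) using a colorimetric kit. Data given as mean ± SD; one-way ANOVA with Tukey test, p < 0.05.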
Background: ELISA stands for enzyme-linked immunosorbent assay.

In assay [6] the test system is K562. Nature of the assay: Induction of apoptosis in human K562 cells assessed as downregulation of Bcl-2 levels after 72 hrs by […]. It counts as functional, cell-based.
The nature of assay [7]: Cytotoxicity against human PC3 cells assessed as decrease in cell proliferation after 48 hrs by MTT assay. It counts as functional, cell-based. Particulars: PC-3, 48 h. The method, boiled down:
as §3

The test system of assay [8] is PC-3. In words: Induction of apoptosis in human PC3 cells assessed as downregulation of Bcl-2 levels by […]. The class given is functional, cell-based.
Assay [9] can be described thus: Induction of apoptosis in human PC3 cells assessed as upregulation of caspase-3 levels using DEVD-pNA substrate by ELISA. It counts as functional, cell-based. The following applies: PC-3. In outline: as §4
The subject of assay [10] is PC-3. In words: Disruption of mitochondrial membrane potential in human PC3 cells at 10 to 50 uM after 72 hrs by JC1 staining-based assay. It counts as functional, cell-based. In outline: as §1
A short description of assay [11]: Induction of apoptosis in human A549 cells assessed as upregulation of caspase-8 levels at 50 uM using IETD-pNA substrate by ELISA. It counts as functional, cell-based.
Assay [12] relates to A549. In words: Disruption of mitochondrial membrane potential in human A549 cells after 72 hrs by JC1 staining-based assay. It counts as functional, cell-based. In outline:
as §1

Assay [13] can be described thus: Cytotoxicity against human A549 cells assessed as decrease in cell proliferation after 48 hrs by MTT assay. It counts as functional, cell-based. The following applies: A549, 48 h. In outline:
as §3

The nature of assay [14]: Induction of apoptosis in human A549 cells assessed as upregulation of caspase-3 levels using DEVD-pNA substrate by ELISA. It counts as functional, cell-based. In outline:
as §4

Assay [15] deals with A549. Nature of the assay: Induction of apoptosis in human A549 cells assessed as downregulation of Bcl-2 levels by […]. The class given is functional, cell-based.

On to `CC(=O)Nc1ccc(OCc2nnc(SCC(=O)Nc3ccc(Br)cc3)n2Cc2ccccc2)cc1`, for which the Activity entry in assay [1], in [4], in assay [5] and in assay [6] was “Dose-dependent effect” each time. In assay [2], the growth at 10 µM turned out to be 52.8%. The half-maximal inhibitory concentration (IC50) in [3] was found to be 7.71 µM.

As for `Cc1ccc(C(C)C)c(OCc2nnc(SCC(=O)Nc3ccc(S(N)(=O)=O)cc3)n2Cc2ccccc2)c1`, the half-inhibitory concentration (IC50) in assay [7] is 5.96 µM. Also, the Activity result in assay [8] and in assay [9] was “Dose-dependent effect” each time. Also, the growth at 10 µM in assay [2] turned out to be 42.7%. In [10], the outcome was Active.

With `Cc1ccc(C(C)C)c(OCc2nnc(SCC(=O)Nc3ccc(Cl)cc3)n2Cc2ccccc2)c1`, the result in assay [11] was Active. The growth at 10 µM in [2] worked out at 53.6%. Also, the Activity result in [12], in assay [14] and in [15] was “Dose-dependent effect” each time. In assay [13], the IC50 is 7.9 µM.

As a reminder, the IC50 is the concentration that inhibits the measured activity by half.
